ChEMBL document CHEMBL4052732, “Design, synthesis and biological evaluation of GPR55 agonists” (Bioorg Med Chem, 2017)

What was measured:
[1] = target: T1, G-protein coupled receptor 55 (Homo sapiens, UniProt Q9Y2T6); experiment: Agonist activity at beta-galactosidase enzyme fragment-fused GPR55 (unknown origin) expressed in CHOK1 cells assessed as increase in N-terminal deletion beta-galactosidase mutant-tagged beta arrestin recruitment measured for 1 sec by chemiluminescence based pathhunter assay; assay type: functional, cell-based
Procedure, shortened: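 CHO-K1 cells stably co-expressing the receptor–β-gal fragment fusion and the β-arrestin–deletion-mutant fusion, kept in selection medium, passaged up to 10 times. Ligands tested from 0.5 nM to 30 μM. Chemiluminescent substrate signal read at room temperature for 1 s. Vehicle readings subtracted from ligand readings (RLU), and EC50 obtained from these values. LPI served as positive control. Run in triplicate, repeated at least 3 times.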
Target sequence in this assay (Q9Y2T6 whole entry, looked up, stated change not applied, the tested form may be a part): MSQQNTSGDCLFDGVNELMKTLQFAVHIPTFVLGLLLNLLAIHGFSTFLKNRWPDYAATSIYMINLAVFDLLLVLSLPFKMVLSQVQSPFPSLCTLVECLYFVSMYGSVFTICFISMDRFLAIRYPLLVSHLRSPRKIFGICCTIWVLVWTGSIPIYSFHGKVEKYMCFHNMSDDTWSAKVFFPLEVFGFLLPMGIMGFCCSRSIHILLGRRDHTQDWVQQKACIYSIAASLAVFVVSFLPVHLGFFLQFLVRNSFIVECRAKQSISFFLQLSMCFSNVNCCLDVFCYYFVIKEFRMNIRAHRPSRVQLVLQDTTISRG

[2] = target: Cannabinoid receptor 1 (Homo sapiens, UniProt P21554); experiment: Agonist activity at human brain CB1 receptor expressed in U2OS cells assessed as increase in beta arrestin recruitment after 60 mins by fluorescence assay; assay type: functional, cell-based
Chain of Cannabinoid receptor 1 (P21554 whole entry): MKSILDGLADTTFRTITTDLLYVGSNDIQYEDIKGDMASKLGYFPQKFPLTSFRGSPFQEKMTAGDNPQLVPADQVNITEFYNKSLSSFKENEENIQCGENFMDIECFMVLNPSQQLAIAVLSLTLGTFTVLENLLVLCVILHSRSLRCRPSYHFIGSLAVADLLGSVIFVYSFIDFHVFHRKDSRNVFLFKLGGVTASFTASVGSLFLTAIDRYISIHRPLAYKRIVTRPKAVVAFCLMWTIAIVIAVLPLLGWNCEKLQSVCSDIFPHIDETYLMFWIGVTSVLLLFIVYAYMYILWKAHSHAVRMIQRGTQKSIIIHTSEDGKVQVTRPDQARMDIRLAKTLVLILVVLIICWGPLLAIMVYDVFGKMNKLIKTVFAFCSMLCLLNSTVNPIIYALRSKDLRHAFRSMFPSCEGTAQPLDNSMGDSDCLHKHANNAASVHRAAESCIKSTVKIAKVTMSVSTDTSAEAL

[3] = target: Cannabinoid receptor 2 (Homo sapiens, UniProt P34972); experiment: Agonist activity at human CB2 receptor expressed in U2OS cells assessed as increase in GFP-tagged beta arrestin recruitment after 75 mins by fluorescence assay; assay type: functional, cell-based
Chain of Cannabinoid receptor 2 (P34972 whole entry): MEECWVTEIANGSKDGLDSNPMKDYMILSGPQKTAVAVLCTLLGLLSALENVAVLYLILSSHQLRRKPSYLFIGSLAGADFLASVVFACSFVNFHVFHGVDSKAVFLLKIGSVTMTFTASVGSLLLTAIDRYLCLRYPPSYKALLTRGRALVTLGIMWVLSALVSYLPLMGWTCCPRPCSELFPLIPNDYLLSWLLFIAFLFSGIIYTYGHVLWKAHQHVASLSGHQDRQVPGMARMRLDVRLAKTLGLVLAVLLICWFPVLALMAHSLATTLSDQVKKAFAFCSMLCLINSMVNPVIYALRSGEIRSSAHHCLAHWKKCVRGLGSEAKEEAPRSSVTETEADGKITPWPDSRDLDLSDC

[4] = target: T1, G-protein coupled receptor 55; experiment: Agonist activity at HA-epitope-tagged variant of GPR55E with serine enhanced C terminus (unknown origin) expressed in human U2OS cells assessed as increase in GFP-tagged beta arrestin2 recruitment after 75 mins by fluorescence assay; assay type: cell-based
Target sequence in this assay (Q9Y2T6 whole entry, looked up, the tested form may be a part): as the sequence (Q9Y2T6 whole entry, looked up, stated change not applied, the tested form may be a part) above

Structure (SMILES) | EC50 [1] [nM] | also measured
COc1ccccc1/C=C/C(=O)NC(=S)Nc1ccc(S(=O)(=O)NCC(O)CO)cc1 (stereo not given) | > 30000 | –
Cc1cccc(N2CCN(C(=O)c3cc(S(=O)(=O)N(C)C)ccc3N3CCCC3)CC2)c1C | – | EC50 [2]: > 30000 nM; EC50 [3]: > 30000 nM; EC50 [4]: 260 nM
COc1ccccc1/C=C/C(=O)NC(=S)Nc1ccc(S(=O)(=O)N(C)c2ccncc2)cc1 | 500 | –
COc1ccccc1/C=C/C(=O)NC(=S)Nc1ccc(S(=O)(=O)N(CCO)c2ccccc2)cc1 | 700 | –
COc1ccccc1/C=C/C(=O)NC(=S)Nc1ccc(S(=O)(=O)N(C)c2ccccc2)cc1 | – | EC50 [2]: > 30000 nM; EC50 [3]: > 30000 nM; EC50 [4]: 110 nM
COc1ccccc1/C=C/C(=O)NC(=S)Nc1ccc(S(=O)(=O)N(Cc2ccncc2)c2ccccc2)cc1 | 300 | –
CN(c1ccccc1)S(=O)(=O)c1ccc(NC(=S)NC(=O)c2cnc3ccccc3c2)cc1 | > 30000 | –
COc1ccccc1/C=C/C(=O)NC(=S)Nc1ccc(S(=O)(=O)Nc2ccccc2)cc1 | 600 | –
COc1ccccc1/C=C/C(=O)NC(=S)Nc1ccc(S(=O)(=O)N(Cc2cccc(O)c2)c2ccccc2)cc1 | 2000 | –
COc1ccccc1/C=C/C(=O)NC(=S)Nc1ccc(S(=O)(=O)Nc2onc(C)c2C)cc1 | > 30000 | –
COc1ccccc1/C=C/C(=O)NC(=S)Nc1ccc(S(=O)(=O)N(Cc2ccc(CO)o2)c2ccccc2)cc1 | 100 | –
CN(c1ccccc1)S(=O)(=O)c1ccc(NC(=S)NC(=O)c2ccc3cc(CCO)ccc3c2)cc1 | 300 | –
COc1ccccc1/C=C/C(=O)NC(=S)Nc1ccc(S(=O)(=O)N(Cc2ccccc2O)c2ccccc2)cc1 | 2000 | –
COc1ccccc1/C=C/C(=O)NC(=S)Nc1ccc(S(=O)(=O)NCCO)cc1 | > 30000 | –
COc1ccc2cc(C)c3nnc(SCC(=O)Nc4nc(-c5ccc(F)cc5)cs4)n3c2c1 | – | EC50 [2]: > 30000 nM; EC50 [3]: > 30000 nM; EC50 [4]: 160 nM

More lines, main results first:

EC50 [1] [nM] | Structure (SMILES) | also measured
1000 | CN(c1ccccc1)S(=O)(=O)c1ccc(NC(=S)NC(=O)c2ccc3cccnc3c2)cc1 | –
200 | O=C(NC(=S)Nc1ccc(S(=O)(=O)N(CCO)c2ccccc2)cc1)c1ccc2cccnc2c1 | –
500 | COc1ccccc1/C=C/C(=O)NC(=S)Nc1ccc(S(=O)(=O)N(Cc2ccc(O)cc2)c2ccccc2)cc1 | –
4000 | CN(c1ccccc1)S(=O)(=O)c1ccc(NC(=S)NC(=O)c2ccc3cc(CO)ccc3c2)cc1 | –
500 | O=C(NC(=S)Nc1ccc(S(=O)(=O)N(Cc2ccc(O)cc2)c2ccccc2)cc1)c1ccc2cccnc2c1 | –
20000 | O=C(NC(=S)Nc1ccc(S(=O)(=O)N(CCO)c2ccccc2)cc1)c1ccc2cc(CCO)ccc2c1 | –
6000 | O=C(NC(=S)Nc1ccc(S(=O)(=O)N(Cc2ccc(CO)o2)c2ccccc2)cc1)c1ccc2cc(CCO)ccc2c1 | –
900 | O=C(NC(=S)Nc1ccc(S(=O)(=O)N(Cc2ccncc2)c2ccccc2)cc1)c1ccc2cccnc2c1 | –
600 | O=C(NC(=S)Nc1ccc(S(=O)(=O)N(Cc2ccc(CO)o2)c2ccccc2)cc1)c1ccc2cccnc2c1 | –
